Data taken from ChEMBL document CHEMBL1148915, “Steroids and sesquiterpenoids from the soft corals Dendronephthya gigantea and Lemnalia cervicorni” (2004).

Legend:
P388 = experiment: Cytotoxicity against mouse P388 cells; type: functional; details: read-out: ED50 (the source's name)
Procedure, shortened: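 P-388 mouse lymphocytic leukemia cells supplied by an academic lab (Purdue); in vitro cytotoxicity assay run by a previously described procedure; ED50 reported in µM; mithramycin included as positive control.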

HT-29 = experiment: Cytotoxicity against human HT29 cells; type: functional; details: read-out: ED50 (the source's name)
Procedure, shortened: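 HT-29 human colon adenocarcinoma cells obtained from ATCC; in vitro cytotoxicity assay run by a previously described procedure; value given as ED50 in µM; mithramycin run as positive control.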

| Structure (SMILES) | EC50 (P388) | EC50 (HT-29) |
| --- | --- | --- |
| CC(C)C/C=C/[C@@H](C)[C@H]1CC[C@H]2[C@@H]3CC[C@H]4CC(=O)C=C[C@]4(C)[C@H]3CC[C@]12C [DENDRONESTERONE A] | 9.84 µM | > 100 µM |
| CC1=C[C@H](O)[C@@H]2[C@@H]3[C@H](C(C)C)CC[C@@]2(C)[C@@H]13 [ISOLEMNALOL] | > 50 µM | > 50 µM |
| CO[C@H](C(=O)[C@@H](O)[C@@H](C)O)[C@@H]1Cc2cc3cc(O[C@H]4C[C@@H](O[C@@H]5C[C@@H](O)[C@H](O)[C@@H](C)O5)[C@H](O)[C@@H](C)O4)c(C)c(O)c3c(O)c2C(=O)[C@H]1O[C@H]1C[C@@H](O[C@@H]2C[C@@H](O)[C@@H](O[C@@H]3C[C@](C)(O)[C@H](O)[C@@H](C)O3)[C@@H](C)O2)[C@H](O)[C@@H](C)O1 [PLICAMYCIN] | 0.15 µM | 0.21 µM |
| C=C1C[C@H](O)[C@@H]2[C@@H]3[C@H](C(C)C)CC[C@@]2(C)[C@@H]13 [CERVICOL] | > 50 µM | > 50 µM |
| C=C1[C@H](O)C[C@@H]2[C@@H]3[C@H](C(C)C)CC[C@@]2(C)[C@@H]13 [LEMNALOL] | 16.3 µM | 10.5 µM |
| C=C(CC[C@@H](C)[C@H]1CC[C@H]2[C@@H]3CC[C@H]4CC(=O)C=C[C@]4(C)[C@H]3CC[C@]12C)C(C)C [DENDRONESTERONE B] | > 100 µM | > 100 µM |
| CC1=CC(=O)[C@@H]2[C@@H]3[C@H](C(C)C)CC[C@@]2(C)[C@@H]13 | > 50 µM | > 50 µM |
| CC(C)CCC(=O)[C@@H](C)[C@H]1CC[C@H]2[C@@H]3CC[C@H]4CC(=O)C=C[C@]4(C)[C@H]3CC[C@]12C | 8.93 µM | 9.03 µM |
| CC(C)C/C=C/[C@@H](C)[C@H]1CC[C@H]2[C@@H]3CCC4=CC(=O)C=C[C@]4(C)[C@H]3CC[C@]12C [DENDRONESTERONE C] | > 100 µM | > 100 µM |
